Among all 220,000 compounds or so, about 990 (0.45%) were called active. The entries come from a sample that favours actives as a whole. Unmarked numbers belong to inactive results.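 The calls were made as follows: active = inhibition over about 50% at 20 µM in the single-dose screen (limit read from the data); inactive = the rest.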
Each molecule was assayed against Runt-related transcription factor 1 (Homo sapiens) + Core-binding factor subunit beta (Homo sapiens) (UniProt Q01196+Q13951) (assay: inhibitors of RUNX1 Runt–CBFb binding, primary screen, biochemical, FRET, Cerulean-Runt, Venus-CBFb, uHTS (AID 1496;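 also: 0% = DMSO wells and 100% = excess unlabeled CBFb competitor control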)). Details: Cerulean-Runt/Venus-CBFb FRET ratio 530/480, 1 h; at 20 µM; active compounds read high.
In short: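 test system = Cerulean-Runt domain fusion protein, energy donor | probe or stimulus = Venus-CBFb binding partner, 100 nM | incubation = two 1 h room-temperature incubations shielded from light | detection = fluorescence energy transfer, 422 nm excitation, 530/480 nm emission | measure = loss of energy transfer signal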

Runt-related transcription factor 1 (Homo sapiens) + Core-binding factor subunit beta (Homo sapiens), sequence (Q01196 whole entry, looked up, the tested form may be a part): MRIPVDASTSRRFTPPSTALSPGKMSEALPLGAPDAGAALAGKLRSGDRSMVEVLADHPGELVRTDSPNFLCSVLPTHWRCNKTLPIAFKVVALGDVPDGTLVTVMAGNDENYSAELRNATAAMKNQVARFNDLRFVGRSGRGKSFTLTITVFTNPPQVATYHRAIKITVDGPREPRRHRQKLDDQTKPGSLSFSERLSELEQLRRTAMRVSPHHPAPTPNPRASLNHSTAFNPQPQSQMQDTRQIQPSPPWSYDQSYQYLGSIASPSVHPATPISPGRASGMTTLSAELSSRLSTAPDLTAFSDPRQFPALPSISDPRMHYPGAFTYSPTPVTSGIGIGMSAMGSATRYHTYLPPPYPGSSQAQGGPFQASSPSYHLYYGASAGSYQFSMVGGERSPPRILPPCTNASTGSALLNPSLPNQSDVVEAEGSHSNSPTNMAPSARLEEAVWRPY
Runt-related transcription factor 1 (Homo sapiens) + Core-binding factor subunit beta (Homo sapiens), sequence (Q13951 whole entry, looked up, the tested form may be a part): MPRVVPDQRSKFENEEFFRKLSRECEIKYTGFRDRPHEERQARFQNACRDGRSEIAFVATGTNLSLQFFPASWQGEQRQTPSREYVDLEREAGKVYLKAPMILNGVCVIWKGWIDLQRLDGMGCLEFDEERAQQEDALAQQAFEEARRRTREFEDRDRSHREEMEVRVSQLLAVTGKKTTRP

SMILES	inhibition
CCN(CC)S(=O)(=O)c1ccc(N2CCOCC2)c(C(=O)O)c1	1%
CC(C)=C(NC(=O)c1ccco1)C(=O)NCCc1nc2ccccc2[nH]1	1.2%
CCc1nc2sc3c(Cl)ncnc3c2c2c1CCCC2	-0.7%
OCCN1CCN(C(=S)c2ccc(-c3ccccc3)cc2)CC1	53.6% (active)
Cc1cc2nc3c(=O)n(Cc4ccccc4)c(=O)[nH]c3nc2cc1N	-281%
O=C1[C@@H]2C(c3cccnc3)=NO[C@@H]2C(=O)N1c1ccc(Cl)cc1Cl	9%
Cc1noc(C)c1COC(=O)COc1ccc(-c2ccccc2)cc1	-2.6%
CCOc1ccc2nc(N3CCCN(C(=O)Nc4ccccc4C)CC3)c(C#N)cc2c1	29.2%
COC(=O)C1=CN(C)C=C(C(=O)OC)C1c1ccc(Cl)cc1Cl	110% (active)
N#CC1=C(N)Oc2cc(O)ccc2C1C1CCCCC1 (configuration not stated)	50.9% (active)
Cc1cccn2c(=O)c3cc(C(=O)N4COCC4(C)C)n(C)c3nc12	-1.7%
CCOC(=O)c1c(NC(=O)NC(C)(C)C)sc2c1CCN(C)C2	4.1%
CSc1nc(-c2ccco2)nn1C(=O)c1ccccc1Cl	-3.7%
CCn1c(=N)c(C(=O)NCCCOC)cc2c(=O)n3cccc(C)c3nc21	19.3%
Cn1nc(C(F)(F)F)c(-c2ccc(F)cc2)c1NC(=O)CSCC(=O)O	3.4%
O=c1[nH]c2ccccc2n2c(-c3ccccc3)nnc12	53% (active)
COC(=O)c1ccccc1N=Nc1c(C)[nH][nH]c1=O	-3.8%
N=c1oc2ccccc2cc1C(=O)N/N=C/c1ccccc1	-2.3%
CCCN1C2=C(C(=O)CCC2)C(c2ccc(O)c(Br)c2)C2=C1CCCC2=O	53.1% (active)
COC(=O)c1noc(C)c1-c1ccnn1C(=O)c1ccc(Cl)cc1	0%
Cc1cc(F)ccc1NC(=O)C(C)n1c2ccccc2c2nc(=O)cc(C)n21 (configuration not stated)	1.5%
CCc1nc(NCCO)c(C#N)c2c1CCCC2	-0.2%
CCN(CC)S(=O)(=O)c1ccc(N2CCOCC2)c(NC(=O)C2COc3ccccc3O2)c1 (configuration not stated)	84.6% (active)
CC(C)c1c(O)nc(SCCOc2ccc(Cl)cc2)[nH]c1=O	0.6%
CCOc1cccc(/C=N/NC(=S)NCCN2CCOCC2)c1O	-15.6%
CC(C)(C)c1nnc(NC(=O)C2c3ccccc3Oc3ccccc32)s1	21%
CCOc1ccc2sc(NS(=O)(=O)c3ccc(N)cc3)nc2c1	0.7%
